What is called pIC50 is the negative decadic logarithm of the IC50, by convention in mol/L. A higher pIC50 goes with a low IC50.

The source of these data is ChEMBL document CHEMBL1152355, “Application of a 3,3-diphenylpentane skeleton as a multi-template for creation of HMG-CoA reductase inhibitors” (Bioorg Med Chem Lett, 2009).

Test [1] deals with T1, 3-hydroxy-3-methylglutaryl-coenzyme A reductase (Rattus norvegicus, UniProt P51639).
T1 sequence (P51639 whole entry): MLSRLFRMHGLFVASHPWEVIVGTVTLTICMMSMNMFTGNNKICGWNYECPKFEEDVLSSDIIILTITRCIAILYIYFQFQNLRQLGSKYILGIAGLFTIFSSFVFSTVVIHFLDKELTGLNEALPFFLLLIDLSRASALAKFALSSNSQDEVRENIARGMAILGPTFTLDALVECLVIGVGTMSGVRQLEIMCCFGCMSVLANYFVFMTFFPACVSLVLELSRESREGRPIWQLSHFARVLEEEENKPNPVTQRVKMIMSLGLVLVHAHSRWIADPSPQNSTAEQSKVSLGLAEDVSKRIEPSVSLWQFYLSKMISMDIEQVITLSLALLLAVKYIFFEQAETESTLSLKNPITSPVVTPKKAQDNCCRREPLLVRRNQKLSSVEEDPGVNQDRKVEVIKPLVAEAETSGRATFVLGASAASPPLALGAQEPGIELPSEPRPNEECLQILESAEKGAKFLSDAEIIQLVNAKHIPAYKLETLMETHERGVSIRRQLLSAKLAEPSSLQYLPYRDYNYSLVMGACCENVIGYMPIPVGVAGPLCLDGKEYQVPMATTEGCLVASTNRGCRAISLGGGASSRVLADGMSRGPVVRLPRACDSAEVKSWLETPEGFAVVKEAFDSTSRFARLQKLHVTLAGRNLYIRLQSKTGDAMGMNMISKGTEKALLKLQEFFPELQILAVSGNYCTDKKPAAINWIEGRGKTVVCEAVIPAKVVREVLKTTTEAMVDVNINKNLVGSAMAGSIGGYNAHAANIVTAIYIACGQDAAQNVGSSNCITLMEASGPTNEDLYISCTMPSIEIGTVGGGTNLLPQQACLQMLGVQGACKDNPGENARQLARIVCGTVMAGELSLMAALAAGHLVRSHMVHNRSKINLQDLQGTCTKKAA
Put plainly: Inhibition of rat HMG-CoA reductase using 0.37 MBq DL-[3-14C]HMG-CoA. The essentials: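 Method B used the lower substrate level, 0.37 MBq DL-[3-14C]HMG-CoA, with rat microsomal fraction (10 mg protein) at 37 °C for 30 min. Stopped with 2 M HCl, with conversion to mevalonolactone. Separation was on silica TLC with acetone/benzene 1:1, and radioactivity per spot was quantified by bioimaging. The IC50 was taken from this readout.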

Test [2] addresses T1, 3-hydroxy-3-methylglutaryl-coenzyme A reductase. The experiment in a line: Inhibition of rat HMG-CoA reductase using 3.7 MBq DL-[3-14C]HMG-CoA. The essentials:
(§1)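 Rat HMG-CoA reductase (method A): 3.7 MBq DL-[3-14C]HMG-CoA with 10 mg microsomal protein, 37 °C for 30 min. The reaction was stopped with 2 M HCl and metabolites were converted to mevalonolactone. Products were separated by silica TLC in acetone/benzene (1:1 v/v), and spot radioactivity was read by bioimaging analyzer.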

The target is the same in test [3]. The experiment in a line: Inhibition of rat HMG-CoA reductase at 100 mM using 3.7 MBq DL-[3-14C]HMG-CoA. A digest of the protocol:
as §1

pIC50: −log10 of the molar value.

In test [1], `CCC(CC)(c1ccccc1)c1ccc(/C=C/[C@@H](O)C[C@@H](O)CC(=O)O)c(C(C)C)c1` had a pIC50 of 5.74.

`CCC(CC)(c1cccc(F)c1)c1ccc(/C=C/[C@@H](O)C[C@@H](O)CC(=O)O)c(C(C)C)c1` had a pIC50 in test [2] of 4.04.

On to `CCC(CC)(c1ccc(F)cc1)c1ccc(/C=C/[C@@H](O)C[C@@H](O)CC(=O)[O-])cc1.[Na+]`, for which, in test [3], the IC50 entry is listed as “Not Active”.

In test [1], `CCC(CC)(c1ccccc1)c1ccc(/C=C/[C@@H](O)C[C@@H](O)CC(=O)O)c(-c2ccc(F)cc2)c1` had a pIC50 of 6.82.

Consider `CC[C@H](C)C(=O)O[C@H]1CCC=C2C=C[C@H](C)[C@H](CC[C@@H]3C[C@@H](O)CC(=O)O3)[C@H]21` [MEVASTATIN], for which the negative logarithm of the IC50 (pIC50) in test [1] is 7.40. Compared with the last molecule, the pIC50 is 0.58 log units higher.
